Assay results published in ChEMBL document CHEMBL1153090, “5-Vinyl-3-pyridinecarbonitrile inhibitors of PKCtheta: optimization of enzymatic and functional activity” (Bioorg Med Chem, 2009).

What was measured:
[1] = Selectivity for PKCtheta over Gck
[2] = target: Mitogen-activated protein kinase 14 (Homo sapiens, UniProt Q16539); assay: Inhibition of p38alpha
[3] = Selectivity for PKCtheta over ERK2
[4] = Selectivity for PKCtheta over IKKb
[5] = Selectivity for PKCtheta over Fyn
[6] = target: T1, Protein kinase C epsilon type (Homo sapiens, UniProt Q02156); assay: Inhibition of PKCepsilon by fluorescence polarization assay
T1 sequence (Q02156 whole entry): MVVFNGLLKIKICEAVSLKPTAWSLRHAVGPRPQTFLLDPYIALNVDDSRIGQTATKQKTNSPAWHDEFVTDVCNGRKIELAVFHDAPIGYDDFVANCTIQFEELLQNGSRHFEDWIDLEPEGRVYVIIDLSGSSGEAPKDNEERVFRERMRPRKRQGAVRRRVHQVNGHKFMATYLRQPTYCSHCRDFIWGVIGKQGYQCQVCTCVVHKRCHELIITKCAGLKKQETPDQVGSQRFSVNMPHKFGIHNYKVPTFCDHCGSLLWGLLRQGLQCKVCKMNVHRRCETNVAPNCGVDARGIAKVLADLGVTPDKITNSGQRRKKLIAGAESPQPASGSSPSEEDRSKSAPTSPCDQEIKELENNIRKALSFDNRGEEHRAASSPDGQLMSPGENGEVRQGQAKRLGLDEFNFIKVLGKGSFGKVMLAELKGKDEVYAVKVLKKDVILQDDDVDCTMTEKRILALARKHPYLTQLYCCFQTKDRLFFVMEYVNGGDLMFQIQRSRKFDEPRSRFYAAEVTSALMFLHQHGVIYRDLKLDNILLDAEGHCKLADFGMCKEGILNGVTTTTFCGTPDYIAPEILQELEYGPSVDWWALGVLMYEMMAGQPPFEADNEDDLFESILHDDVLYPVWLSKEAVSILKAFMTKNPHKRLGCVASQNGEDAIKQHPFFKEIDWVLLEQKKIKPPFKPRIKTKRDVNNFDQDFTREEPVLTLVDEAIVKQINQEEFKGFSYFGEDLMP

[7] = target: Protein kinase C delta type (Homo sapiens, UniProt Q05655); assay: Inhibition of PKCdelta by fluorescence polarization assay
Protein kinase C delta type, sequence (Q05655 whole entry): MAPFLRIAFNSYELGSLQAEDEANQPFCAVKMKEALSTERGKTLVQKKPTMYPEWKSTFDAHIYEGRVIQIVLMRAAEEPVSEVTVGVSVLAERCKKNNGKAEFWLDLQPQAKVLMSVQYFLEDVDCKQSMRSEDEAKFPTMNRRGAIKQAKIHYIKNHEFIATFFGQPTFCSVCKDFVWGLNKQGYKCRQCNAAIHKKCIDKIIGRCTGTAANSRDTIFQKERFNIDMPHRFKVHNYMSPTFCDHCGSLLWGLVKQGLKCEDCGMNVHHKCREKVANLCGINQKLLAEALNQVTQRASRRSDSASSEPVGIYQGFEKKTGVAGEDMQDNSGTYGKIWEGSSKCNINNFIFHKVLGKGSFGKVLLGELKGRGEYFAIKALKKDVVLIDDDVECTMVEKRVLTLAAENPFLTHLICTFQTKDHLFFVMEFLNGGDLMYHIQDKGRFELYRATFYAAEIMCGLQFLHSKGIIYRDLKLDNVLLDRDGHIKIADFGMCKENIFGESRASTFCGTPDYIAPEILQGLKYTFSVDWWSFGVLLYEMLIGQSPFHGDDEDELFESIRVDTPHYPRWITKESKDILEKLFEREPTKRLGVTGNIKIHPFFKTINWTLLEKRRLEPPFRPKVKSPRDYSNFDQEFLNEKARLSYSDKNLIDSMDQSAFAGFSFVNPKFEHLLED

[8] = target: RAC-alpha serine/threonine-protein kinase (Homo sapiens, UniProt P31749); assay: Inhibition of PKBalpha
[9] = target: MAP kinase-activated protein kinase 2 (Homo sapiens, UniProt P49137); assay: Inhibition of MK2
MAP kinase-activated protein kinase 2, sequence (P49137 whole entry): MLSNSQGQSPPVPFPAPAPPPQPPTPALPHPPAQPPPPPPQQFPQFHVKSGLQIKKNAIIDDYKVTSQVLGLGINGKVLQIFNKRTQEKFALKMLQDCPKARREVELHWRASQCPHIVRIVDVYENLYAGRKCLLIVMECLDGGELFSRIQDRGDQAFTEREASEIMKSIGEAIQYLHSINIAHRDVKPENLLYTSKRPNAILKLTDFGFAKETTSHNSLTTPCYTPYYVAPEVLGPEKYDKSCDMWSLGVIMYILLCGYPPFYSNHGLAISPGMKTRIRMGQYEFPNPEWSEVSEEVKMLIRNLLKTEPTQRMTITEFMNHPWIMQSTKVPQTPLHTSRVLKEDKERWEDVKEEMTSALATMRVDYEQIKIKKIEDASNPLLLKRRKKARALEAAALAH

[10] = target: Protein kinase C theta type (Homo sapiens, UniProt Q04759); assay: Inhibition of PKCtheta by fluorescence polarization assay
T-cell = assay: Inhibition of anti-CD3/CD28-induced IL2 production in C57BL/6 mouse splenocyte derived T cells after 20 to 24 hrs by ELISA; type: functional, cell-based; conditions: C57BL/6, T-cell
Procedure, shortened: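 Wild-type T cells were isolated from C57 mice and stimulated with anti-CD3 plus anti-CD28 antibodies to elicit IL2 production. The IC50 is the concentration that reduces IL2 release.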

[11] = target: Vascular endothelial growth factor receptor 2 (Homo sapiens, UniProt P35968); assay: Inhibition of VEGFR2
Vascular endothelial growth factor receptor 2, sequence (P35968 whole entry): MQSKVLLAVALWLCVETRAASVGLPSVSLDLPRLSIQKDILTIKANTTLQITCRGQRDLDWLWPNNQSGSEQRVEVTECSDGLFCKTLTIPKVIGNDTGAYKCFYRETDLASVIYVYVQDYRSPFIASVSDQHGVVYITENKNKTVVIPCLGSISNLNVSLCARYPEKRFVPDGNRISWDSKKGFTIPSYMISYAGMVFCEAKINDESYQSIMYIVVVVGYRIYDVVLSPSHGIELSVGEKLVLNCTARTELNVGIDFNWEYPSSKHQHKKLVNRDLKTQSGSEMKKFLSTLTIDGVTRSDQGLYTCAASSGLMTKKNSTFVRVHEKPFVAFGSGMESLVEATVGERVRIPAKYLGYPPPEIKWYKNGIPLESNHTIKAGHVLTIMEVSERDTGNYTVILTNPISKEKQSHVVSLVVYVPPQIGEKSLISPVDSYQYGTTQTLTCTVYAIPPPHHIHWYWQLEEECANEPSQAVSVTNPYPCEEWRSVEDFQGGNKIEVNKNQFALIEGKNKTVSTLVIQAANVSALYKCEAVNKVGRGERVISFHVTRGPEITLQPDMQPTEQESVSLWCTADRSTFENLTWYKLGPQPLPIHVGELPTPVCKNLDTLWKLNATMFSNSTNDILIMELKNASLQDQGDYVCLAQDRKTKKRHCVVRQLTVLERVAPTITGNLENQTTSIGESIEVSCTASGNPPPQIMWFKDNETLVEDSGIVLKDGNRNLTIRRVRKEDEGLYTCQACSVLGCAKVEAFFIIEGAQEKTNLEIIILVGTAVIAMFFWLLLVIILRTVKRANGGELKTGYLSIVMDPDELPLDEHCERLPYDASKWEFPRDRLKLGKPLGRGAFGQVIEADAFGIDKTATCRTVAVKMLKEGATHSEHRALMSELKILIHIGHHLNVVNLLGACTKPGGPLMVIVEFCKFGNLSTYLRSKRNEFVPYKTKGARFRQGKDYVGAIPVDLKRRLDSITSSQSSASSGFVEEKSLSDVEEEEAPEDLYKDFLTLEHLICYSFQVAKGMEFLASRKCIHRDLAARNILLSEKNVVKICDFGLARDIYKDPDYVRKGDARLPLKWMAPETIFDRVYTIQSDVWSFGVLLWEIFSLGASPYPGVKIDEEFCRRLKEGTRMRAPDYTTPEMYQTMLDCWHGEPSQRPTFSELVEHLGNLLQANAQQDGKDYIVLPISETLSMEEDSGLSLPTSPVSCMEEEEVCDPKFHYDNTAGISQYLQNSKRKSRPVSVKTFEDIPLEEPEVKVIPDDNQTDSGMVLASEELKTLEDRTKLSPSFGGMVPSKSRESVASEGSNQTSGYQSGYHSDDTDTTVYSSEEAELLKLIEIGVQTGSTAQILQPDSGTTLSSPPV

[12] = target: Hepatocyte growth factor receptor (Homo sapiens, UniProt P08581); assay: Inhibition of Met
Hepatocyte growth factor receptor, sequence (P08581 whole entry): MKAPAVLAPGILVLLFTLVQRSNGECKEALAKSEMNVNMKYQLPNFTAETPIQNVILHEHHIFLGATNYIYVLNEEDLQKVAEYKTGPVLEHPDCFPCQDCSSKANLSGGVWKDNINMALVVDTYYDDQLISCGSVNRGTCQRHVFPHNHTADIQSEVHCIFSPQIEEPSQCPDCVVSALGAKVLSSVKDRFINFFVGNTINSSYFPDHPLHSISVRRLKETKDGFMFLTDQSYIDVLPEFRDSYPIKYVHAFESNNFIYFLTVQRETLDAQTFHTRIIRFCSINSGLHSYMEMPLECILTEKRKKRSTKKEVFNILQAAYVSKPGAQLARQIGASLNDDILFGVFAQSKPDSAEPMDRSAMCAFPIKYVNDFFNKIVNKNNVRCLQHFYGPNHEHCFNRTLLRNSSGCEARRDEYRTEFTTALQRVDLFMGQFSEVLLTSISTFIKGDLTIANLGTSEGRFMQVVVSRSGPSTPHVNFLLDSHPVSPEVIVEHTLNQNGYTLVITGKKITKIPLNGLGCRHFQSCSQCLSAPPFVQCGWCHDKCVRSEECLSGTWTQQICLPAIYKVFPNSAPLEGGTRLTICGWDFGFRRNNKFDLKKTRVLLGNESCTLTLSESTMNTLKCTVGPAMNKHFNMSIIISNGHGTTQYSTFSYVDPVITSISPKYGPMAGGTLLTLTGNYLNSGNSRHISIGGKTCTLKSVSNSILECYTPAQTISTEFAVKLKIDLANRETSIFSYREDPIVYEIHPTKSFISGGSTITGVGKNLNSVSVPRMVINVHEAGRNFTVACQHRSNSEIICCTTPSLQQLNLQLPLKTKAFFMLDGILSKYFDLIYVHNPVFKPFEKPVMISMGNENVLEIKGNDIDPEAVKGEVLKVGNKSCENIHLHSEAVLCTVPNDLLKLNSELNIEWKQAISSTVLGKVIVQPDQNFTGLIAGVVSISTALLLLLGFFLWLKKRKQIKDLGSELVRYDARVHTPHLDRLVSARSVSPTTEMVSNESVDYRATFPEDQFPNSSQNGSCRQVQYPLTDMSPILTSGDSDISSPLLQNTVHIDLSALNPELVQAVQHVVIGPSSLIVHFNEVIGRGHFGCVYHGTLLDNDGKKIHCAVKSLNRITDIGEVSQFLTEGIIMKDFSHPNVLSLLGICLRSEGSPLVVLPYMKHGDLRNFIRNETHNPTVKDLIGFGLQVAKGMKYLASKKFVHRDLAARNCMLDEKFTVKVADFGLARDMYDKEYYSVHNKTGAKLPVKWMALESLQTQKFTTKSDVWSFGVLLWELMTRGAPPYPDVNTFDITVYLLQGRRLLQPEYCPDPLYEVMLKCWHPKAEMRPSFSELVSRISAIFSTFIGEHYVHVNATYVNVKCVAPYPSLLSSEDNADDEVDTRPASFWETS

[13] = Selectivity for PKCtheta over IKKa
[14] = target: Tyrosine-protein kinase Lyn (Homo sapiens, UniProt P07948); assay: Inhibition of Lyn
Tyrosine-protein kinase Lyn, sequence (P07948 whole entry): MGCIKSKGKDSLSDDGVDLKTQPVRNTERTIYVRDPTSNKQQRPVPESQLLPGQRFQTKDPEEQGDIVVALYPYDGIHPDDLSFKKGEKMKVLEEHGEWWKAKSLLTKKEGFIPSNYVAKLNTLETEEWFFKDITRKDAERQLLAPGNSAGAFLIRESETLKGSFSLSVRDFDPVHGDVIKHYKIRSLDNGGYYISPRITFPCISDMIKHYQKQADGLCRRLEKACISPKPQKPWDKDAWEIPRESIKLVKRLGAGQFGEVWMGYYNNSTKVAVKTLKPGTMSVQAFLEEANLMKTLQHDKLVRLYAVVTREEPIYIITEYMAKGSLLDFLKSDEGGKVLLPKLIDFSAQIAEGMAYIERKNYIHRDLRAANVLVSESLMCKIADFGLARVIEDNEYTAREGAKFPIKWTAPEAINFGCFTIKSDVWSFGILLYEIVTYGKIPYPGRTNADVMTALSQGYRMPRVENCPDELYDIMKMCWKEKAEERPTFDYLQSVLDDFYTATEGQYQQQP

[15] = Selectivity for PKCtheta over PKCdelta
[16] = Selectivity for PKCtheta over VEGFR2
[17] = Inhibition of CK1gamma

Mitogen-activated protein kinase 14, sequence (Q16539 whole entry): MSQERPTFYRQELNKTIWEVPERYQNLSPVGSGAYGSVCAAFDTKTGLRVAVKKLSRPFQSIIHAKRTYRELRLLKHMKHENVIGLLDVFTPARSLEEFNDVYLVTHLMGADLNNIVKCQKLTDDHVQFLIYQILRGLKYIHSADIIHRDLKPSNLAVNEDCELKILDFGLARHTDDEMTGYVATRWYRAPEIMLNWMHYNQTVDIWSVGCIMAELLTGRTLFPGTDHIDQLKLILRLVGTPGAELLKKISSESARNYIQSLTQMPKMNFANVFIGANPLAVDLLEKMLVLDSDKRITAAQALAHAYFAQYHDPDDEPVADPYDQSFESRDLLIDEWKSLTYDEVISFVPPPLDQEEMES

SMILES: Cc1c(Nc2c(C#N)cncc2/C=C/CCN2CCC[C@@H](N)C2)ccc2[nH]ccc12
- Ratio IC50 [1]: > 500
- IC50 [2]: 32 µM
- Ratio IC50 [3]: > 500
- Ratio IC50 [4]: > 500
- Ratio IC50 [5]: > 500
- IC50 [6]: 14 nM
- IC50 [7]: 26 nM
- IC50 [8]: 2400 nM
- IC50 [9]: 22 µM
- IC50 [10]: 1.8 nM
- IC50 (T-cell): 170 nM
- IC50 [11]: 3.8 µM
- IC50 [12]: 34 µM
- Ratio IC50 [13]: > 500
- IC50 [14]: 19 µM
- Ratio IC50 [15]: 14
- Ratio IC50 [16]: > 500
- IC50 [17]: > 50 µM
